Key:
[1] = Selectivity index, ratio of IC50 for human HaCaT cells to IC50 for human MNT-1 cells by MTS assay
[2] = Drug metabolism in rat liver microsomes assessed as CYP450-mediated o-quinone formation measured after 3 hrs by HPLC analysis; assay type: ADME, Microsome
[3] = Selectivity index, ratio of IC50 for human HaCaT cells to IC50 for human cells by MTS assay
[4] = Half life in 80% human plasma by HPLC analysis; assay type: ADME, cell-free
Method in brief: (§1)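 Stability run at 37 °C in PBS pH 7.4 or 80% human plasma. HPLC followed loss of parent and appearance of hydrolysis products over at least 3 half-lives. Decay fitted pseudo-first-order: kobs taken as the slope of ln(concentration) vs time, and t1/2 calculated from kobs.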

[5] = 1-Octanol/phosphate buffer apparent partition coefficient, logP of the compound measured after 30 mins by HPLC analysis; assay type: physicochemical
[6] = Hepatotoxicity in rat liver microsomes assessed as GSH depletion measured after 180 mins by Ellman's method; assay type: toxicity, Microsome; settings: 3 h
[7] = Cytotoxicity against human MNT-1 cells assessed as reduction in cell viability incubated for 72 hrs by MTS assay; assay type: functional, cell-based; settings: MNT-1, 72 h
Method in brief: (§2)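 Cell lines: MNT-1 and A375 (human melanoma), B16F10 (murine melanoma) and HaCaT (human keratinocytes). Compounds incubated with cells for 72 h; IC50 reported in μM.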

[8] = target: T1, Tyrosinase (Agaricus bisporus, UniProt O42713); experiment: Substrate activity at mushroom tyrosinase assessed as half-life of the compound by HPLC analysis; assay type: ADME
T1 sequence (O42713 whole entry): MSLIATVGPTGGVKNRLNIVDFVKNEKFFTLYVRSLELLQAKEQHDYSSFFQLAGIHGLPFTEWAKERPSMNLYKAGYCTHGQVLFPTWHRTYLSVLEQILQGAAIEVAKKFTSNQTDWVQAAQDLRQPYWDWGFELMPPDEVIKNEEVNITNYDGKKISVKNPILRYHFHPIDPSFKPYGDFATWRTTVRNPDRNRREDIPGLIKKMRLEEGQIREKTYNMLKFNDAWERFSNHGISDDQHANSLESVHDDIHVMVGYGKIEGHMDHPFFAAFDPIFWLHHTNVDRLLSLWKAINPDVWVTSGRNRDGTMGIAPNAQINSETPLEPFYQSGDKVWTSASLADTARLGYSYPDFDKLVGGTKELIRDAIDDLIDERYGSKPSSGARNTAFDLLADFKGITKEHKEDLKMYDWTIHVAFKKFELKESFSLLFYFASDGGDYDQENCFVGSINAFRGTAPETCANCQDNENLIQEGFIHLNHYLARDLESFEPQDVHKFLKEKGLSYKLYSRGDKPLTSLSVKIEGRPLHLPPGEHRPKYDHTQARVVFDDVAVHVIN
Method in brief: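 Incubated with mushroom tyrosinase at 100 units/mL. Reaction followed by HPLC to derive substrate half-life (min).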

[9] = system: B16-F10; experiment: Cytotoxicity against mouse B16-F10 cells assessed as reduction in cell viability incubated for 72 hrs by MTS assay; assay type: functional, cell-based; settings: B16-F10, 72 h; method in brief: as §2
[10] = system: HaCaT; experiment: Cytotoxicity against human HaCaT cells assessed as reduction in cell viability incubated for 72 hrs by MTS assay; assay type: cell-based; method in brief: as §2
[11] = Selectivity index, ratio of IC50 for human HaCaT cells to IC50 for mouse B16-F10 cells by MTS assay; assay type: toxicity; settings: HaCaT cells and B16-F10 cells, read-out: Ratio IC50
Method in brief: (§3)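 Human HaCaT keratinocytes and the melanoma line (human A375 or murine B16F10) were each incubated with compound for 72 h, and IC50 was determined in each line. Selectivity index is HaCaT IC50 divided by melanoma-line IC50.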

[12] = Half life of the compound in PBS buffer at pH 7.4 by HPLC analysis; assay type: physicochemical; method in brief: as §1
[13] = system: A-375; experiment: Cytotoxicity against human A-375 cells assessed as reduction in cell viability incubated for 72 hrs by MTS assay; assay type: functional, cell-based; settings: A-375, 72 h; method in brief: as §2
[14] = target: T1, Tyrosinase; experiment: Drug metabolism assessed as mushroom tyrosinase-mediated drug oxidation by measuring dihydroxylated metabolite formation with m/z 408 by mass spectrometry; assay type: ADME
[15] = Selectivity index, ratio of IC50 for human HaCaT cells to IC50 for human A-375 cells by MTS assay; method in brief: as §3
[16] = target: T1, Tyrosinase; experiment: Drug metabolism assessed as mushroom tyrosinase-mediated drug oxidation by measuring dihydroxylated metabolite formation with m/z 410 by mass spectrometry; assay type: ADME
[17] = target: T1, Tyrosinase; experiment: Drug metabolism assessed as mushroom tyrosinase-mediated drug oxidation by measuring dihydroxylated metabolite formation with m/z 344 by mass spectrometry; assay type: ADME

SMILES | Drug metabolism [2] | half-life [4] [min] | logD at 0.5 h [5] | half-life [8] [min] | half-life [12] [days] | Drug metabolism [14] | Drug metabolism [16] | Drug metabolism [17] | Ratio IC50 [1] | Ratio IC50 [3] | Activity [6] | IC50 [7] [µM] | IC50 [9] [µM] | IC50 [10] [µM] | selectivity ratio [11] | IC50 [13] [µM] | Ratio IC50 [15]
CCOC(=O)c1ccc(/N=N/NC)cc1 |  |  |  |  |  |  |  |  |  |  |  | > 60 | > 60 | > 60 |  |  | 
CN/N=N/c1ccc(Br)cc1 |  |  |  |  |  |  |  |  |  |  |  | > 60 | > 60 | > 60 |  |  | 
CN(/N=N/c1ccc(Cl)cc1)C(=O)CCSc1ccc(O)cc1 |  |  |  |  |  |  |  |  | 2 |  |  |  | > 75 | > 75 | 2 | > 75 | 2
CN=NNc1ccc(C(C)=O)cc1 |  |  |  |  |  |  |  |  |  |  |  | > 75 | > 75 | > 130 |  |  | 

Continued, in another order:

Drug metabolism [2] | half-life [4] [min] | logD at 0.5 h [5] | half-life [8] [min] | half-life [12] [days] | Drug metabolism [14] | Drug metabolism [16] | Drug metabolism [17] | SMILES | Ratio IC50 [1] | Ratio IC50 [3] | Activity [6] | IC50 [7] [µM] | IC50 [9] [µM] | IC50 [10] [µM] | selectivity ratio [11] | IC50 [13] [µM] | Ratio IC50 [15]
Metabolite_Notdetected | 6280 | 3.95 | 0.5 | > 10 |  |  |  | CN(/N=N/c1ccc(Br)cc1)C(=O)NCCSc1ccc(O)cc1 | 2 | 2 | Non-Toxic | > 75 | > 75 | > 150 | 2 |  | 
 | 498 |  | 2.1 | 4.4 | Metabolite_Detected | Metabolite_Detected |  | CN(/N=N/c1ccc(Br)cc1)C(=O)CCSc1ccc(O)cc1 | 2 |  |  | > 75 | > 75 |  | 2 | 55 | 2
 | 522 |  | 2.3 | 4.2 |  |  | Metabolite_Detected | Cc1ccc(/N=N/N(C)C(=O)CCSc2ccc(O)cc2)cc1 | 2 |  |  |  | > 75 | 45.8 | 2 | 47 | <1
 | 394 |  |  | 5.4 |  |  |  | CCOC(=O)c1ccc(/N=N/N(C)C(=O)CCSc2ccc(O)cc2)cc1 | 2 |  |  | > 75 | > 75 |  | 2 | 61 | 2
 | 179 |  |  | 3.6 |  |  |  | CN(/N=N/c1ccc(C#N)cc1)C(=O)CCSc1ccc(O)cc1 | 2 |  |  | > 75 | > 75 |  | 2 | > 75 | 2

From ChEMBL document CHEMBL4825779, “Sulfur Analogues of Tyrosine in the Development of Triazene Hybrid Compounds: A New Strategy against Melanoma” (ACS Med Chem Lett, 2021)
